Test system: MS2 coat protein
Experiment: apparent Kd, MS2 coat protein; higher = weaker binding; RNA-MaP array
Summary of the method: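 Incubations were done at room temperature with fluorescently labeled MS2 coat protein at 1.5 nM to 3 μM and designed RNAs transcribed on an Illumina sequencing chip from sequenced DNA templates, with or without input ligand. Apparent Kd is the median of binding curves fitted for each cluster. Designs with fewer than 10 measured clusters were excluded.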

[1] = designed as: ON switch for flavin mononucleotide, no ligand
[2] = ligand present: flavin mononucleotide, designed as: ON switch for flavin mononucleotide
[3] = designed as: OFF switch for flavin mononucleotide, no ligand
[4] = ligand present: flavin mononucleotide, designed as: OFF switch for flavin mononucleotide
[5] = designed as: ON switch for theophylline, no ligand
[6] = ligand present: theophylline, designed as: ON switch for theophylline
[7] = designed as: ON switch for tryptophan, no ligand
[8] = ligand present: tryptophan, designed as: ON switch for tryptophan

Sequence	apparent Kd [1] [nM]	apparent Kd [2] [nM]	other results
UAGGACAUCCAGAAGGUAACCCAAUGAUAUAACACAUGAGGAUCACCCAUGUUGAAUCAGAGACUUAAGGAUAUGGUUGAUCUU	23.1	13.5	
GUAUUACAUGAGGAUCACCCAUGUGCGCCGCGUCAAGGAUAUGUAUCGUACGUGUAGUAAACAGAAGGUGACGGAU	170	71.2	
AUACAGCUAGGAUAUCCGAUAGUAUACAUGAGGAUCACCCAUGUCCUGACGGCCGACCAUGGAGAAGGAGCAGAUA			apparent Kd [3]: 42.2 nM; apparent Kd [4]: 31.9 nM
GUUUCACAUGAGGAUCACCCAUGUCAAUGCACUGUAGGAUAUGGUUGGUUUCCGCAGCGGCCAGAAGGACAAAUAU	51.2	33.5	
GGUUCUUGUUGACGUUUAUACAUGAGGAUCACCCAUGUUGCGCAGGAUAUUUCACAUUGAUAGAGAAAGAAGGGCGAUGUACGU	10.4	8.68	
AGUUUGGGCGCAGGAUAUCUUCACAUGAGGAUCACCCAUGUCCAUAAGAUAUUUAUGUCAUUUGGAGAGAAGGGCGGUUGUAAU	55.1	36.1	
GUCUCAGACCGAGAUACCAGCUGGGUUUCCCACAUGAGGAUCACCCAUGUAUUCAGAUUAAGCCCUUGGCAGCUCAUCUAGGUCC			apparent Kd [5]: 15.8 nM; apparent Kd [6]: 20.9 nM
ACAUGAUGCUAGAAGGGCACACAUGAGGAUCACCCAUGUCGAACGAUUCUUCGGGACUAUCGCAUGCAGGAUAUAGCUAAAUCG	13.2	8.24	
UUCAUUCGAACCAAGGAUAUGUGAUAAGUUACAUGAGGAUCACCCAUGUAUCAGUACAUCAACAGACAGAAGGUGGUGCAUAGUCA	7.14	6.57	
AUGUCGCAAUGGAAAAGACAUGAGGAUCACCCAUGUCAGCGUAGAAGGACCUUGUCGACUAAUGGGUAGGAUAUACGAGAAUCC	6.79	7.2	
CCUCGAACGGCAGGAUAUAUUGGUCAAAAUUCUAUAGAAGGGCCUCUCCCUGGAACAUGAGGAUCACCCAUGUGCGCACUUGUG	57.4	61.9	
ACCUAAUAAGGAUAUACGAAAGAGCCACCUGUAAACAACCGACAUGAGGAUCACCCAUGUAGAAGGUAUUAGGU			apparent Kd [3]: 4.32 nM; apparent Kd [4]: 9.47 nM
GUACCACAGUCGGCCGCCACUAAGUUGUAUUCCAGCAGGACGAAACAUGAGGAUCACCCAUGUCCUAGGACCGGGACUUCCGUCG			apparent Kd [7]: 21.2 nM; apparent Kd [8]: 21.6 nM
CUUCAACAUGAGGAUCACCCAUGUAGUGAUACCAGUCACUCAUACGACCCUUGGCAGCACAUUUUCUGUCGGCAUGUAGACGAUC			apparent Kd [5]: 121 nM; apparent Kd [6]: 59.9 nM
CGGUGGUGAGGAUAUCAAAUGUGGAAGGAGAAGACACCCAGUGAGAAGGCACAUGAGGAUCACCCAUGUACAGC			apparent Kd [3]: 10.7 nM; apparent Kd [4]: 6 nM
AAUACACUUGAGAAGGCCCAAACAUGAGGAUCACCCAUGUGACAUGUAAUCGCCGCGAAUGGAAGGGAGGAUAUCAGAAUCCAC	16.2	17.5	
AUGUGUAUUGAAGGAUAUGAAGCCGGCAUAAAAUCAGAAGGUCAACUAAUUACACAUGAGGAUCACCCAUGUGAUGACAUGCUU			apparent Kd [3]: 17.2 nM; apparent Kd [4]: 24.8 nM
UUGUGUACUCGAGGAUAUAAUGGACUACAUGAGGAUCACCCAUGUAUACGCCCACAGAGCGUCUUUUAGAAGGCGACGCAUCAU	8.4	7.85	
CCAUGGUUGACGGCCGCCACUCAUUAGUCUUUGAGGUUGGCACAUGAGGAUCACCCAUGUCUGCAGAGGACCGGGUCUCGCCACA			apparent Kd [7]: 44.3 nM; apparent Kd [8]: 44.2 nM
GCUUUGCUGUGGUCCCUGAUACAUGAGGAUCACCCAUGUGAGAAGGAUAUUCAGAAUGGUCUCCCGAAGAAGGUCUGCACCUGG			apparent Kd [3]: 15.4 nM; apparent Kd [4]: 11.3 nM
CUACCUACAGGAUAUACAUGAGGAUCACCCAUGUUUCAACGUGGAACAGGUUGAACAUGUAGAAGGGAAUCGUU			apparent Kd [3]: 20.4 nM; apparent Kd [4]: 17.2 nM
CUCCCACAUGAGGAUCACCCAUGUAUGAAAAUACAAGGAUAUGGCGUCCUGAUUAGCGGCCCAGAAGGUGUGCUUU	114	70.2	

Source: the EternaBench riboswitch data
